# Measurements reported in ChEMBL document CHEMBL1287649, “Synthesis and anti-tubercular and antimicrobial activities of some 2r,4c-diaryl-3-azabicyclo[3.3.1]nonan-9-one N-isonicotinoylhydrazone derivatives” (2010).
# Columns and labels:
# [1] = system: Mycobacterium tuberculosis; assay: Antitubercular activity against isoniazid-resistant Mycobacterium tuberculosis assessed as reduction of relative light unit at 1 ug/ml after 72 hrs by luciferase reporter phage assay relative to control; format: functional; design: scale not given: the % may be the effect or the level left
# Summary of the method: (§1)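 Luciferase reporter phage assay. Luminescence (RLU) integrated for 10 s on a luminometer, in duplicate per sample and averaged. Percent RLU reduction calculated against untreated control. Run repeated if the control mean RLU was below 1000.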
# [2] = system: Mycobacterium tuberculosis; assay: Antitubercular activity against isoniazid-resistant Mycobacterium tuberculosis assessed as reduction of relative light unit at 2 ug/ml after 72 hrs by luciferase reporter phage assay relative to control; format: functional; design: scale not given: the % may be the effect or the level left; summary of the method: as §1
structure (smiles),measurement,setting,value
O=C(N/N=C1\C2CCCC1[C@H](c1ccccc1)N[C@@H]2c1ccccc1)c1ccncc1,Activity,[1],69.6%
same,Activity,[2],77.52%
COc1ccc([C@H]2N[C@@H](c3ccc(OC)cc3)C3CCCC2/C3=N\NC(=O)c2ccncc2)cc1,Activity,[1],67.07%
same,Activity,[2],74.19%
O=C(N/N=C1\C2CCCC1[C@H](c1ccc(Cl)cc1)N[C@@H]2c1ccc(Cl)cc1)c1ccncc1,Activity,[1],63.61%
same,Activity,[2],73.28%
COc1cccc([C@H]2N[C@@H](c3cccc(OC)c3)C3CCCC2/C3=N\NC(=O)c2ccncc2)c1,Activity,[1],69.18%
same,Activity,[2],78.33%
O=C(N/N=C1\C2CCCC1[C@H](c1cccc(Cl)c1)N[C@@H]2c1cccc(Cl)c1)c1ccncc1,Activity,[1],65.42%
same,Activity,[2],75.83%
NNC(=O)c1ccncc1 [ISONIAZID],Activity,[1],89.65%
same,Activity,[2],95.85%
Cc1ccc([C@H]2N[C@@H](c3ccc(C)cc3)C3CCCC2/C3=N\NC(=O)c2ccncc2)cc1,Activity,[1],62.3%
same,Activity,[2],71.07%
O=C(N/N=C1\C2CCCC1[C@H](c1ccc(F)cc1)N[C@@H]2c1ccc(F)cc1)c1ccncc1,Activity,[1],67.63%
same,Activity,[2],75.08%
